Active and inactive are the calls of the source.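 How the source made its calls, unless noted: active means inhibition at or above 50% at 10 µM; inactive means inhibition below 50%.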

A short description of test [1]: inhibitors of TNFa-induced NFkB p65 translocation, primary screen, imaging, HUVEC, MLSMR starter and 10KST1 sets (AID 438;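 active means inhibition above 20% together with a positive visual image hit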;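 further: compound added about 3h40 before a 20 min TNFalpha stimulation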;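 on inhibition: signal is the nuclear over cytoplasmic p65 intensity ratio per well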). To be noted: HUVEC TNFa-induced p65 nuclear translocation; cell count: measured here: nuclei count (cytotoxicity indicator), at 2.08 µM; inhibition: at 2 µM, stronger effect = higher value, 0% TNFa-plus-vehicle, 100% no-TNFa wells.
Test [2] can be described thus: reduction of polyQ htt aggregates in cells – imaging, exon1htt(103Q)mCFP cells, high-content imaging, primary screen (AID 483;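 active means visual image review flags a hit and inhibition of aggregation exceeds 20%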;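 further: compound exposure lasted 3 days before fixation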;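 on nuclei count: percent of the per-plate median nuclei count of sample wells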). To be noted: exon1htt(103Q)mCFP cell line, aggregate imaging, at 2 µM; inhibition of aggregation: stronger effect = higher value; nuclei count: measured here: cell count, toxicity.
Test [3] can be described thus: endothelial E-selectin expression blockers – imaging, HUVEC, immunofluorescence, MLSMR starter and 10KST1 sets, primary screen (AID 487;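 active means visually confirmed hit in the image check and inhibition above 20%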;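 on inhibition: signal is fraction of cell area covered by stained E-selectin grains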;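 on nuclei count: 100% = median nuclei count of all wells on the same plate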). To be noted: HUVEC TNFalpha-induced E-selectin immunofluorescence imaging, at 2 µM; inhibition: stronger effect = higher value; nuclei count: measured here: cell number, toxicity.
Test [4] has as its target Voltage-gated potassium channel subunit beta-2 (Rattus norvegicus) (UniProt P62483). Kind of test: inhibitors of rat Kvbeta2 reductase activity – biochemical, NADPH fluorescence, primary screen (AID 622;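 active means fluorescence slope higher than the sample average by over 3 SD, cut at about -0.22 in these data, passing the limit was not always enough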;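 further: slope of raw intensity against log time taken from 70 to 1610 s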). To be noted: recombinant KvBeta, 4-cyanobenzaldehyde reduction, at 10 µM, stronger effect = higher value.
The target is the same in test [5]. Kind of test: enhancers of rat Kvbeta2 NADPH turnover – biochemical, NADPH fluorescence, primary screen (AID 623;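 active means NADPH fluorescence slope more negative than the mean of all samples by about 3 SD, 99.7% confidence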;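 further: fluorescence intensity change per second fitted from 20 to 320 s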). To be noted: Recombinant KvBeta, NADPH fluorescence decrease slope, 10 min; at 10 µM; stronger effect = lower value.
The target of test [6] is Muscarinic acetylcholine receptor M4 (Homo sapiens) (UniProt P08173). Kind of test: M4-linked GIRK flux change, two-sided – cell-based, HEK293 M4/GIRK, thallium flux, BTC-AM, M4 allosteric agonist project, primary screen (AID 625;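 active means fluorescence slope after compound addition differing from the mean of all tested samples at 99.7% confidence, mostly higher but some lower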;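 further: thallium influx through GIRK channels coupled to M4 in HEK293 cells with BTC-AM dye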). To be noted: at 10 µM, actives lie on both sides. An outline of the steps: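 Material: HEK293 cells with M4 receptor and GIRK channels; Times: cells overnight at 37 °C, BTC-AM loading 1 h, reads 2 min total; Technique: kinetic BTC-AM fluorescence sampled at 1 Hz, 10 s pre-addition baseline; Read-out basis: slope over 15–24 s of trace normalized to starting intensity; Controls: carbachol positive, DMSO negative.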

A short description of test [7]: blockers of RIG-like receptor reporter activation – cell-based, Sendai virus stimulus, luciferase, 10K MLSCN set, TLR/RLR signaling modifier project, primary screen (AID 602276).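 Further: firefly luciferase from ISG56 promoter only with Renilla not read in this screen; 0% = Sendai virus plus DMSO and 100% = medium plus DMSO without virus.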 To be noted: HEK293 RL24 IRF3 luciferase reporter, at 10 µM, stronger effect = higher value. For orientation: Reporter assays use an easily measured gene product as a stand-in for the process of interest.

Test [8] is described as follows: TLR3 IRF3 reporter activation blockers – cell-based, poly I:C stimulus, luciferase, 10K MLSCN set, primary screen (AID 602277;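 active means inhibition of the reporter signal at or above 50%; inactive means inhibition below 50%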). To be noted: HEK293-TLR3 RL24 IRF3 luciferase reporter, at 10 µM, stronger effect = higher value.

Sequence of Voltage-gated potassium channel subunit beta-2 (Rattus norvegicus) (P62483 whole entry, looked up): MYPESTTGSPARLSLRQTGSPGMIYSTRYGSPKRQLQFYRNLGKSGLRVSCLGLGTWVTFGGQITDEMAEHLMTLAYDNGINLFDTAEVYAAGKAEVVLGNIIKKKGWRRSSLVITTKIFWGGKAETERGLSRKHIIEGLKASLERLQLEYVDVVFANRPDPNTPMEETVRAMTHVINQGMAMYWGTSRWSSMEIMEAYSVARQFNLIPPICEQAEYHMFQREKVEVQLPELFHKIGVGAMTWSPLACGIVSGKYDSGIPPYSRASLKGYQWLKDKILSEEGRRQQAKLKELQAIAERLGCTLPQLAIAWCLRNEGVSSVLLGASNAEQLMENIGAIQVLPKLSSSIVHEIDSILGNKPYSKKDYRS
Sequence of Muscarinic acetylcholine receptor M4 (Homo sapiens) (P08173 whole entry, looked up): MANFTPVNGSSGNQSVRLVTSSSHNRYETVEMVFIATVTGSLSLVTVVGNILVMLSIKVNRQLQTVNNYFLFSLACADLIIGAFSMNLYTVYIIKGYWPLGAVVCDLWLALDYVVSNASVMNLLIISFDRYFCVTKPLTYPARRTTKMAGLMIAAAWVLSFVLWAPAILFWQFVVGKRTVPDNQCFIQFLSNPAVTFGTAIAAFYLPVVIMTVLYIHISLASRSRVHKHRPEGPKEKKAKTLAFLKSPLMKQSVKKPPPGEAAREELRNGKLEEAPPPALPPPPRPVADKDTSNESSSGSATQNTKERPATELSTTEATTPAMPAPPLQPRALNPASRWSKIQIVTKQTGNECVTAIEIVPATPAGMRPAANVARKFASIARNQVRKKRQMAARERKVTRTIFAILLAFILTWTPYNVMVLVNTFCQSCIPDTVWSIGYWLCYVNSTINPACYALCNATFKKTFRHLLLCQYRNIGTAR

For orientation: inhibition means the drop in the measured response relative to a control, in per cent. In the case of `Cc1nn(-c2nc3ccccc3[nH]2)c(N)c1-c1ccccc1`, in test [1], the cell count worked out at 666. Also, the inhibition was -7.5% (inactive) in test [1], -105% (inactive) in test [3], -38.3% (inactive) in test [7] and -134% (inactive) in test [8]. Besides, the inhibition of aggregation in test [2] is -12.6% (inactive). Further, the nuclei count in test [2] and in test [3] was 110% throughout. Moreover, the fluorescence slope in test [4] was -0.47 (inactive); in test [6], 0.00573 (inactive). Also, the NADPH fluorescence slope in test [5] was -2.8e-06 (inactive).

On to `COc1ccccc1N1CCN(C(=O)CCNS(=O)(=O)c2ccc3c(c2)CCC(=O)N3)CC1`, for which, in test [1], the cell count came out at 556. For the same compound, the inhibition in test [1] was -18.8% (inactive); in test [3], -31.1% (inactive); in test [7] it was 5.92% (inactive); in test [8], 13.8% (inactive). Moreover, in test [2], the inhibition of aggregation is -1.4% (inactive). Further, the nuclei count in test [2] was found to be 123%; in test [3], 102%. Besides, the figures for the fluorescence slope in test [4] and in test [6] were -0.39 (inactive) and 0.00579 (inactive), respectively. For the same compound, the NADPH fluorescence slope in test [5] was -1.7e-05 (inactive).

Turning to `O=C(CCN1CCN(CCO)CC1)Nc1ccc(OCc2ccccc2)cc1`, the cell count in test [1] was 278. For the same compound, the inhibition in test [1] was 4.8% (inactive); in test [3] it was -29.4% (inactive); in test [7], -11.3% (inactive); in test [8] it was 0.289% (inactive). In addition, the inhibition of aggregation in test [2] was -5.1% (inactive). Moreover, the nuclei count was found to be 98.3% in test [2] and 105% in test [3]. Moreover, the figures for the fluorescence slope in test [4] and in test [6] were -0.584 (inactive) and 0.00748 (inactive), respectively. The NADPH fluorescence slope in test [5] is -2.1e-05 (inactive).

`CCOc1ccc(C(=O)N(Cc2ccc(N(C)C)cc2)C2CCS(=O)(=O)C2)cc1` (centres undefined): the cell count in test [1] is 249. The inhibition in test [1] is -12.2% (inactive); in test [3], -56.2% (inactive); in test [7], 19.7% (inactive); in test [8], 23.5% (inactive). The inhibition of aggregation in test [2] is 2.5% (inactive). Also, the nuclei count was 75% in test [2] and 96.7% in test [3]. Further, the fluorescence slope in test [4] was -0.618 (inactive); in test [6], 0.00328 (inactive). The NADPH fluorescence slope in test [5] was -3.1e-05 (inactive).

On to `CCOC(=O)N1CCN(C(=O)C2CC(=O)N(Cc3ccc(OC)cc3)C2)CC1` (centres undefined), for which the cell count in test [1] amounted to 607. The inhibition is -14.6% (inactive) in test [1], -28.6% (inactive) in test [3], 13.3% (inactive) in test [7] and 18.5% (inactive) in test [8]. The inhibition of aggregation in test [2] is -1.6% (inactive). For the same compound, the nuclei count turned out to be 112% in test [2] and 111% in test [3]. Besides, the fluorescence slope in test [4] is -0.566 (inactive); in test [6], 0.0052 (inactive). Besides, the NADPH fluorescence slope in test [5] was -1e-05 (inactive).

On to `O=C(CCSc1ccccc1)N1CCOCC1`, for which the cell count in test [1] came to 339. The inhibition was 0.4% (inactive) in test [1], -90.9% (inactive) in test [3], -18.7% (inactive) in test [7] and -64.6% (inactive) in test [8]. The inhibition of aggregation in test [2] was -7.3% (inactive). For the same compound, the nuclei count in test [2] came to 104%; in test [3], 105%. Further, the fluorescence slope is -0.562 (inactive) in test [4] and 0.00456 (inactive) in test [6]. Moreover, in test [5], the NADPH fluorescence slope is -0.000154 (inactive).

Consider `Cc1cc(C)cc(OCCCC(=O)O)c1`, for which the cell count in test [1] turned out to be 254. Moreover, the inhibition is 9.4% (inactive) in test [1], -45% (inactive) in test [3], -0.0954% (inactive) in test [7] and 17.4% (inactive) in test [8]. Further, the inhibition of aggregation in test [2] is 12.3% (inactive). Moreover, the nuclei count in test [2] turned out to be 118%; in test [3] it was 94.2%. The fluorescence slope is -0.531 (inactive) in test [4] and 0.00463 (inactive) in test [6]. For the same compound, the NADPH fluorescence slope in test [5] is -4.2e-05 (inactive).

Consider `COc1ccc(NS(=O)(=O)c2c(C)[nH]c(=O)[nH]c2=O)c(OC)c1`, for which, in test [1], the cell count was 409. Also, the inhibition in test [1] was 3.8% (inactive); in test [3], -40.5% (inactive); in test [7], 7.23% (inactive); in test [8] it was 13.8% (inactive). Besides, in test [2], the inhibition of aggregation was 7.4% (inactive). The values for the nuclei count in test [2] and in test [3] were 103% and 113%, respectively. In addition, the fluorescence slope in test [4] is -0.565 (inactive); in test [6], 0.00529 (inactive). In addition, the NADPH fluorescence slope in test [5] is -2.6e-05 (inactive).

Consider `CCCn1c(SCC(=O)N2CCCc3ccccc32)nnc1-c1ccccn1`, for which the cell count in test [1] was 471. In addition, the inhibition is -0.8% (inactive) in test [1], -20.1% (inactive) in test [3], 20.3% (inactive) in test [7] and 20% (inactive) in test [8]. In addition, the inhibition of aggregation in test [2] is -0.4% (inactive). The nuclei count is 100% in test [2] and 113% in test [3]. For the same compound, the fluorescence slope is -0.59 (inactive) in test [4] and 0.00584 (inactive) in test [6]. Besides, the NADPH fluorescence slope in test [5] was -6.6e-06 (inactive).

As for `CCOc1nc(-c2ccccc2)ccc1-c1noc(-c2cccnc2)n1`, the cell count in test [1] is 233. Also, the inhibition in test [1] was 8.4% (inactive); in test [3] it was 29.6% (inactive); in test [7], -14.5% (inactive); in test [8], -16% (inactive). Also, in test [2], the inhibition of aggregation was -0.3% (inactive). Besides, the nuclei count worked out at 99.4% in test [2] and 91.1% in test [3]. In addition, the values for the fluorescence slope in test [4] and in test [6] were -0.427 (inactive) and 0.00434 (inactive), respectively. Besides, the NADPH fluorescence slope in test [5] was -0.000244 (inactive).

`CC(=O)c1c(NCCc2ccccc2)cc(C)oc1=O`: the cell count in test [1] was 577. Also, the inhibition in test [1] was 8.2% (inactive); in test [3], -32.4% (inactive); in test [7], -1.27% (inactive); in test [8], 11% (inactive). Further, in test [2], the inhibition of aggregation is 8.3% (inactive). Moreover, the figures for the nuclei count in test [2] and in test [3] were 104% and 106%, respectively. Moreover, the fluorescence slope was -0.259 (inactive) in test [4] and 0.00739 (inactive) in test [6]. In addition, in test [5], the NADPH fluorescence slope is -2.2e-05 (inactive).

As for `CCn1cnc2cc(NCc3cccc(OC)c3O)ccc21`, the cell count in test [1] is 322. Further, the inhibition was -2.8% (inactive) in test [1], -18.2% (inactive) in test [3], -3.88% (inactive) in test [7] and -26.2% (inactive) in test [8]. Moreover, in test [2], the inhibition of aggregation was -3.1% (inactive). The values for the nuclei count in test [2] and in test [3] were 94.7% and 88%, respectively. Also, the fluorescence slope in test [4] was -0.437 (inactive); in test [6], 0.00434 (inactive). For the same compound, the NADPH fluorescence slope in test [5] was -4.8e-05 (inactive).

For `COc1ccccc1C(=O)Nc1ccccc1C(=O)N1CCCC1`, the cell count in test [1] came to 675. Moreover, the inhibition in test [1] is -6.5% (inactive); in test [3], -95.5% (inactive); in test [7], 15.4% (inactive); in test [8] it was 17% (inactive). In test [2], the inhibition of aggregation was -2.4% (inactive). For the same compound, the nuclei count was found to be 108% in test [2] and 115% in test [3]. Besides, the fluorescence slope in test [4] was -0.583 (inactive); in test [6], 0.00691 (inactive). The NADPH fluorescence slope in test [5] was -5.2e-05 (inactive).

With `CC(C(=O)N1CCCCC1)n1sc2ccccc2c1=O` (centres undefined), in test [1], the cell count worked out at 355. In addition, the inhibition in test [1] is -10.8% (inactive); in test [3], -96.4% (inactive); in test [7], -14.1% (inactive); in test [8], -35.6% (inactive). The inhibition of aggregation in test [2] is -13.5% (inactive). Moreover, the nuclei count amounted to 111% in test [2] and 109% in test [3]. Further, the results for the fluorescence slope in test [4] and in test [6] were -0.479 (inactive) and 0.00498 (inactive), respectively. Besides, in test [5], the NADPH fluorescence slope was -0.000258 (inactive).
